Laboratory results: ChEMBL document CHEMBL1681633, “Design, synthesis, and in vitro characterization of novel hybrid peptidomimetic inhibitors of STAT3 protein” (Bioorg Med Chem, 2011)
The source made the active and inactive calls. The rule behind the calls is not given here.

Key:
[1] = molecular target: T1, Signal transducer and activator of transcription 3 (Mus musculus, UniProt P42227); test: Displacement of 5-carboxyfluorescein-GpYLPQTV-NH2 from mouse recombinant His-tagged STAT3-SH2 domain expressed in Escherichia coli BL21 (DE3) by fluorescence polarization assay
T1 sequence (P42227 whole entry, the tested form may be a part): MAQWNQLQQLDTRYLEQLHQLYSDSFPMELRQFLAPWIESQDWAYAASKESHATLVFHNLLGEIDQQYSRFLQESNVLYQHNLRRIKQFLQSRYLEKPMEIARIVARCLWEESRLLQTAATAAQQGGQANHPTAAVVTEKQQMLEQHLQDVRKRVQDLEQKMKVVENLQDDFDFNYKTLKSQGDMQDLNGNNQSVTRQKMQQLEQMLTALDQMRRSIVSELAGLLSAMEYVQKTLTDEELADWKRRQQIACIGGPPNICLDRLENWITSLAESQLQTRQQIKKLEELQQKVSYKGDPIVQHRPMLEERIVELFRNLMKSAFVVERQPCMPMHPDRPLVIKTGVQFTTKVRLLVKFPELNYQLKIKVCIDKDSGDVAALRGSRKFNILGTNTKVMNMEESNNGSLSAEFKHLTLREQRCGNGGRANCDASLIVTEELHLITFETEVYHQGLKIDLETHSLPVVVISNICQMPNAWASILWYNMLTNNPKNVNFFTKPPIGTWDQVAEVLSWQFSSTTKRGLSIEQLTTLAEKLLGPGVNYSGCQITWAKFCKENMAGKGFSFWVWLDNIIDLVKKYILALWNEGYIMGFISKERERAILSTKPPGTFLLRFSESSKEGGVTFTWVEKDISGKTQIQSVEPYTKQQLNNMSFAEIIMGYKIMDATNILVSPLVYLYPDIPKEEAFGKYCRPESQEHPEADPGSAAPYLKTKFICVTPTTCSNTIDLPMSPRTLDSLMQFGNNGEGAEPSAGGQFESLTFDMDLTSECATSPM
Procedure, shortened: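 His-tagged protein expressed in BL21(DE3), Ni-column purified. STAT3 150 nM incubated with serial inhibitor concentrations 60 min at 30 °C in 50 mM NaCl, 10 mM HEPES, 1 mM EDTA, 0.1% NP-40; 15 min equilibration at room temperature; 10 nM final probe added, 30 min room temperature, then FP read.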

[2] = molecular target: T1, Signal transducer and activator of transcription 3; test: Inhibition of STAT3 dimerization in mouse NIH3T3 cells expressing v-Src assessed as disruption of STAT3-STAT3: DNA complexation in nucleus after 30 mins by electrophoretic mobility shift assay; type: cell-based
Procedure, shortened: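 Nuclear extracts from NIH3T3/v-Src (constitutively active STAT3), equal total protein, pre-incubated 30 min at room temperature with increasing compound concentrations, then with radiolabelled hSIE probe; EMSA with densitometry quantification.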

[3] = molecular target: Signal transducer and activator of transcription 3 (Mus musculus) (UniProt P42227); test: Inhibition of STAT3 dimerization in v-Src transformed mouse NIH3T3 cells assessed as suppression of STAT3-DNA binding activity in nucleus at 100 uM after 24 hrs by electrophoretic mobility shift assay; type: cell-based
Sequence of Signal transducer and activator of transcription 3 (Mus musculus) (P42227 whole entry, the tested form may be a part): as above
Procedure, shortened: (§1)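 NIH3T3/v-Src cells treated with 100 μM compound for 6 or 24 h; nuclear extracts then tested for STAT3 DNA binding in vitro with radiolabelled hSIE probe by EMSA.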

[4] = molecular target: Signal transducer and activator of transcription 3 (Mus musculus) (UniProt P42227); test: Inhibition of STAT3 dimerization in v-Src transformed mouse NIH3T3 cells assessed as suppression of STAT3-DNA binding activity in nucleus at 100 uM after 6 hrs by electrophoretic mobility shift assay; type: cell-based; procedure, shortened: as §1
[5] = molecular target: T2, Signal transducer and activator of transcription 1 (Mus musculus, UniProt P42225); test: Displacement of 5-carboxyfluorescein-GpYDKPHVL-NH2 from mouse recombinant His-tagged STAT1-SH2 domain expressed in Escherichia coli BL21 (DE3) by fluorescence polarization assay
T2 sequence (P42225 whole entry): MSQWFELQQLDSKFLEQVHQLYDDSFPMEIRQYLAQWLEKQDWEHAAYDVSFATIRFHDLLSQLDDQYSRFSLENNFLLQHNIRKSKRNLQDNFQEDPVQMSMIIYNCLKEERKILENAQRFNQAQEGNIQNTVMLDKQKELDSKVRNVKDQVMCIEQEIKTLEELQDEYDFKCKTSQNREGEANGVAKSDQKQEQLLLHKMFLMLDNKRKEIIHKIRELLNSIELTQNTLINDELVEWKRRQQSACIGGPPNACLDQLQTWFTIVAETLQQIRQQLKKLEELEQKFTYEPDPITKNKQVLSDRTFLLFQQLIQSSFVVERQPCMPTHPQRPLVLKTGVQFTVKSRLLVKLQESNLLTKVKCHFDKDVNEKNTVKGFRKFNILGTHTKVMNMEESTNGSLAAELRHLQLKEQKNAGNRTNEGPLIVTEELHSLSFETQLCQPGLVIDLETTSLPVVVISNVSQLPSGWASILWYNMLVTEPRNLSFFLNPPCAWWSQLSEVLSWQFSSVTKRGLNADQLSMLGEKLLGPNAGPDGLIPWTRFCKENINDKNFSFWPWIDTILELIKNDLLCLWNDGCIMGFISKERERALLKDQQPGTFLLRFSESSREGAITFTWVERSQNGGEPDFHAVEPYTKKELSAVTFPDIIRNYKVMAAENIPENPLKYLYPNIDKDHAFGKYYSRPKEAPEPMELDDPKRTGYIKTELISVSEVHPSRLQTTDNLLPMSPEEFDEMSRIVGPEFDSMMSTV
Procedure, shortened: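 His-tagged protein expressed in BL21(DE3), Ni-column purified. STAT1 80 nM incubated with serial inhibitor concentrations 60 min at 30 °C in 50 mM NaCl, 10 mM HEPES, 1 mM EDTA, 0.1% NP-40; 15 min equilibration at room temperature; 10 nM final probe added, 30 min room temperature, then FP read.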

[6] = molecular target: T1, Signal transducer and activator of transcription 3; test: Inhibition of mouse recombinant SH2 domain of His-tagged full-length STAT3 by surface plasmon resonance assay
Procedure, shortened: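 Purified STAT3 captured on a HisCap sensor chip by injecting 50 μg/ml protein; inhibitors at various concentrations in 1X PBS, 0.5% DMSO running buffer passed over chip; association and dissociation rate constants recorded, their ratio taken as KD.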

[7] = Metabolic stability in human Caco2 cells at 10 uM at pH 7.4 after 90 mins by LC/MS analysis; type: ADME, cell-based; details: Caco-2 cells, read-out: Stability
Procedure, shortened: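 Caco-2 monolayers grown on PET membrane inserts (1.0 µm pore) at 75,000 cells/cm² and used on day 25, fully polarized and differentiated. Compound at 10 μM final, non-gradient pH 7.4/7.4, 90 min. Samples analysed by narrow-window mass-extraction LC/QTof-MS for parent-compound peak areas. Percent recovered or transported calculated relative to the initial dosing concentration.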

[8] = system: Caco-2; test: Apparent permeability across apical to basolateral side in human Caco2 cells at 10 uM at pH 7.4 after 90 mins by LC/MS analysis; type: ADME, cell-based; details: caco-2, pH 7.4, […]
[9] = system: NIH3T3; test: Antiproliferative activity against mouse NIH/3T3 cells assessed as suppression of cell viability at 50 uM after 24 hrs by CyQuant cell viability assay; type: functional
[10] = system: HL-60; test: Antiproliferative activity against human HL60 cells assessed as suppression of cell viability after 24 hrs by CyQuant cell viability assay; type: functional, cell-based; details: HL-60, 24 h
Procedure, shortened: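 Cells incubated 24 h with a range of inhibitor concentrations; HL-60 cells (no aberrant STAT3 signalling) run as control alongside DU145, Panc-1, NIH3T3/vSrc and breast cancer lines. Viability/growth read by CyQuant assay.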

[11] = system: PANC-1; test: Antiproliferative activity against human PANC1 cells assessed as suppression of cell viability at 50 uM after 24 hrs by CyQuant cell viability assay; type: functional
Procedure, shortened: (§2)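 Cancer cells (human breast MDA-MB-231, pancreatic Panc-1, prostate DU-145) treated with a range of inhibitor concentrations, 30–50 μM, for 24 h. Growth and viability read by CyQuant cell proliferation/viability assay.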

[12] = system: DU-145; test: Antiproliferative activity against human DU145 cells assessed as suppression of cell viability at 50 uM after 24 hrs by CyQuant cell viability assay; type: functional; procedure, shortened: as §2
[13] = system: MDA-MB-468 (human); test: Antiproliferative activity against human MDA-MB-468 cells assessed as suppression of cell viability at 50 uM after 24 hrs by CyQuant cell viability assay

Compound | Ki [1] | IC50 [2] | further results
CC(C)C[C@H](NC(=O)[C@H](Cc1ccc(OP(=O)(O)O)cc1)NC(=O)c1ccc(C#N)cc1)C(=O)Nc1ccc(C(=O)NCc2ccccc2)c(-c2cccc(C#N)c2)c1 | 13 µM | 64 µM | 
CC(C)C[C@H](NC(=O)[C@H](Cc1ccc(OP(=O)(O)O)cc1)NC(=O)c1ccc(C#N)cc1)C(=O)Nc1cc(C(=O)NCc2ccccc2)cc(-c2ccc(C(N)=O)cc2)c1 | 9 µM | 5 µM | Activity [3]: Active; inhibition [4]: 50%; Ki [5]: 16.5 µM; Kd [6]: 0.205 µM
COC(=O)c1ccc(-c2cc(NC(=O)[C@H](CC(C)C)NC(=O)[C@H](Cc3ccc(OP(=O)(O)O)cc3)NC(=O)c3ccc(C#N)cc3)cc(C(=O)NCc3ccccc3)c2)cc1 | 25 µM | 112 µM | 
CC(C)C[C@H](NC(=O)[C@H](Cc1ccc(OP(=O)(O)O)cc1)NC(=O)c1ccc(C#N)cc1)C(=O)Nc1cc(C(=O)NCc2ccccc2)cc(-c2cccc(C#N)c2)c1 | 18 µM | 92 µM | 
CC(C)C[C@H](NC(=O)[C@H](Cc1ccc(OP(=O)(O)O)cc1)NC(=O)c1ccc(C#N)cc1)C(=O)Nc1ccc(C(=O)NCc2ccccc2)c(-c2cccc(C(N)=O)c2)c1 | 15 µM | 62 µM | 
COC(=O)c1ccc(-c2cc(NC(=O)[C@H](CC(C)C)NC(=O)[C@H](Cc3ccc(OP(=O)(O)O)cc3)NC(=O)c3ccc(C#N)cc3)ccc2C(=O)NCc2ccccc2)cc1 | 26 µM | > 200 µM | 
CC(C)C[C@H](NC(=O)[C@H](Cc1ccc(OP(=O)(O)O)cc1)NC(=O)c1ccc(C#N)cc1)C(=O)Nc1ccc(C(=O)NCc2ccccc2)c(-c2ccc(C#N)cc2)c1 | 11 µM | 33 µM | 
COC(=O)c1cccc(-c2cc(NC(=O)[C@H](CC(C)C)NC(=O)[C@H](Cc3ccc(OP(=O)(O)O)cc3)NC(=O)c3ccc(C#N)cc3)ccc2C(=O)NCc2ccccc2)c1 | 10 µM | 40 µM | 
CC(C)C[C@H](NC(=O)[C@H](Cc1ccc(OP(=O)(O)O)cc1)NC(=O)c1ccc(C#N)cc1)C(=O)Nc1cc(C(=O)NCc2ccccc2)cc(-c2ccc(C#N)cc2)c1 | 36 µM | 60 µM | 
CC(C)C[C@H](NC(=O)[C@H](Cc1ccc(O)cc1)NC(=O)c1ccc(C#N)cc1)C(=O)Nc1cc(C(=O)NCc2ccccc2)cc(-c2ccc(C(N)=O)cc2)c1 |  | 190 µM | Activity [3]: inactive; Activity [4]: inactive; remaining at […], 10 µM [7]: 36%; Papp [8]: > 0.5 ×10⁻⁶ cm/s; Kd [6]: 17 µM
CC(C)C[C@H](NC(=O)[C@H](Cc1ccc(O)cc1)NC(=O)c1ccc(C#N)cc1)C(=O)Nc1ccc(C(=O)NCc2ccccc2)c(-c2ccc(C(N)=O)cc2)c1 |  | 103 µM | Activity [3]: Active; Activity [4]: Active; remaining at […], 10 µM [7]: 52%; Papp [8]: > 0.5 ×10⁻⁶ cm/s; Kd [6]: 12 µM
COC(=O)c1cccc(-c2cc(NC(=O)[C@H](CC(C)C)NC(=O)[C@H](Cc3ccc(OP(=O)(O)O)cc3)NC(=O)c3ccc(C#N)cc3)cc(C(=O)NCc3ccccc3)c2)c1 | 23 µM | 66 µM | 
CC(C)C[C@H](NC(=O)[C@H](Cc1ccc(OP(=O)(O)O)cc1)NC(=O)c1ccc(C#N)cc1)C(=O)Nc1ccc(C(=O)NCc2ccccc2)c(-c2ccc(C(N)=O)cc2)c1 | 5 µM | 73.1 µM | Activity [9]: 50%; IC50 [10]: > 200 µM; Activity [3]: Active; inhibition [4]: > 80%; Ki [5]: 6.3 µM; Papp [8]: < 0.5 ×10⁻⁶ cm/s; Kd [6]: 0.9 µM; Activity [11]: 50%; Activity [12]: 50%; Activity [13]: 50%
CC(C)C[C@H](NC(=O)[C@H](Cc1ccc(OP(=O)(O)O)cc1)NC(=O)c1ccc(C#N)cc1)C(=O)Nc1cc(C(=O)NCc2ccccc2)cc(-c2cccc(C(N)=O)c2)c1 | 38 µM | 188 µM | 
